Assay outcomes (PubChem)
L major viab = Leishmania major promastigote growth inhibition | AID 1063 | inhibition, % at 10 µM | Leishmania major promastigotes, resazurin fluorescence viability | 9% of 200,000 active;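 also: promastigotes grown with compound for 44 hours at 28 °C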
WT yeast gro inh = growth inhibition of WT yeast, mitochondrial fusion screen. mitochondrial fusion phenotypic screen, WT strain. inhibition, % at 10 µM. 2.1% of 190,000 active; in the data active = inhibition above about 58%; tested in S. cerevisiae
Diaphorase inh = diaphorase inhibition or chemical oxidation counter-screen. diaphorase resazurin-to-resorufin fluorescence, NADH, 16 min; bacterial (C. kluyveri) enzyme, not human. inhibition, % at 20 µM. 0.69% of 190,000 active. AID 1217;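 active = primary screen inhibition at 20 µM above a set limit, cut at about 50% in these data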;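 also: plate controls were DMSO with full reaction for no effect and wells lacking NADH for full effect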
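material = Clostridium kluyveri diaphorase enzyme | amount = 0.14 U/mL diaphorase, enzyme working solution | schedule = incubation 16 min, room temperature | detection = fluorescence of resorufin formed from resazurin, Ex 544/Em 590 nm | benchmarks = positive control minus NADH, DMSO neutral control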
G6PDH CS = L. mesenteroides G6PDH inhibition counter-screen; AID 1020; Purified L. mesenteroides G6PDH, diaphorase/resazurin coupled fluorescence, 45 min; inhibition, % at 5 µM; 0.12% of 200,000 active
Diaphorase act = diaphorase activation or chemical reduction counter-screen | Diaphorase/resazurin coupled assay, resorufin fluorescence, 16 min; hits give high values; 1 = vehicle wells, 0 = NADH-free wells | activation factor at 20 µM | 0.005% of 190,000 active;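 active = diaphorase activity raised at least twofold by the compound at 20 µM; inactive = activation factor below 2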
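Material: Clostridium kluyveri diaphorase, purified enzyme; Quantity: enzyme 0.07 U/mL final; Medium: HEPES pH 7.4 buffer with MgCl2 and Tween 20; Dosing: single compound dose of 20 µM, 1% DMSO final; Schedule: 16 min reaction at room temperature; Measured by: red resorufin fluorescence at 544/590 nm excitation/emission.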
* = called active by the depositor; . = no result shown. Shown are actives, neighbours in structure and some others; about 11% of the full set was active somewhere. Rule as the data show it, unless noted: active = inhibition above about 50%; inactive = the rest.

SMILES	L major viab	WT yeast gro inh	Diaphorase inh	G6PDH CS	Diaphorase act
CC(C)(O)C(=O)NNC(=S)Nc1ccc(F)c(Cl)c1	-3	9	10	-6	0.9
CCCC(c1nnnn1CCc1ccccc1)N1CCN(C2CCCC2)CC1 (configuration not stated)	-3	9	10	-1	0.9
Cc1ccc(-c2csc(NC(=O)CCNC(=O)c3ccc(Cl)cc3)n2)cc1	-2	0	4	12	1
Cc1[nH]c2ccccc2c1CCN(Cc1cccs1)C(=S)Nc1ccccc1	36	56	11	7	0.9
COc1cccc(CN(C)C(=O)Nc2cccc(C(F)(F)F)c2)c1OC	-2	-1	3	19	1
Cc1cc(C)cc(NC(=O)CCN2CC(C)OC(C)C2)c1 (configuration not stated)	80*	41	9	3	0.9
Cc1ccc(N2NC(=O)/C(=C/c3ccc(-c4ccc(Cl)c(C(=O)O)c4)o3)C2=O)cc1C	-9	-2	23	13	0.8
Cc1cc[n+](C(C)C(=O)c2ccc(-c3ccccc3)cc2)cc1 (configuration not stated)	90*	29	-7	2	1.1
Cc1cccc(NC(=O)CCN2CC(C)OC(C)C2)c1 (configuration not stated)	89*	-2	20	3	0.8
COc1cc(C)ccc1OCCOc1c(C)cc(Cl)cc1Cl	-5	-12	17	7	0.8
O=C(OC(c1ccccc1)c1nccc2ccccc12)c1cccc([N+](=O)[O-])c1 (configuration not stated)	19	67*	14	-14	0.9
COc1ccc(CN2CCC(C(=O)NCCc3ccc(OC)c(OC)c3)CC2)c(OC)c1	-6	-5	12	15	0.9
CC1CCC(C(C)C)C2=C1C(C#N)(C#N)C(C#N)(C#N)C(c1ccccc1)N2 (configuration not stated)	100*	-26	26	9	0.7
O=S(=O)(c1ccc(Nc2ccc(-c3ccc4c(c3)OCCO4)nn2)cc1)N1CCCC1	23	-4	-5	6	1.1
Cc1ccc(NC(=O)CCN2CCN(C/C=C/c3ccccc3)CC2)cc1	94*	14	8	0	0.9
COc1ccc2[nH]c(=O)c(C(c3nnnn3CC3CCCO3)N3CCc4ccccc4C3)cc2c1 (configuration not stated)	29	10	52*	5	0.5
Cc1ccc2nc(N3CCN(c4cccc(C)c4C)CC3)c3nnnn3c2c1	-3	5	2	-17	1
Oc1ccc(N2CCN(C(c3cccs3)c3nnnn3CCc3ccccc3)CC2)cc1 (configuration not stated)	100*	2	26	-6	0.7
O=C(NCCSCc1c(F)cccc1Cl)c1ccc(CN2CCOCC2)cc1	80*	-1	10	14	0.9
CCOC(=O)Cc1cc(-c2ccc(OC)cc2)nc2ccc3ccccc3c12	99*	7	22	-19	0.8
O=C(NNc1ccc(C2CCCCC2)cc1)C(O)(c1ccccc1)c1cccs1 (configuration not stated)	99*	89*	14	3	0.9
O=C(N1CCCC1)N1CCN(c2ncnc3c(-c4ccc(Cl)cc4)nsc23)CC1	.	.	17	-2	0.8
COc1cc(/C=C/C(=O)c2cccc([N+](=O)[O-])c2)cc(OC)c1OC	100*	23	8	7	0.9
O=C(Cn1c(=O)oc2cc(S(=O)(=O)N3CCCC3)ccc21)Nc1cccc(C(F)(F)F)c1	100*	-7	0	10	1
CC(=O)N=Cc1c(C)c(C#N)c(=O)n(C)c1O	-5	7	29	8	0.7
SMILES	L major viab	WT yeast gro inh	Diaphorase inh	G6PDH CS	Diaphorase act
O=C(c1cccc(NS(=O)(=O)c2ccc(F)c(F)c2)c1)N1CCN(Cc2ccccc2)CC1	59*	-10	13	4	0.9
CNCc1ccccc1Sc1cccc2ccccc12	79*	18	12	-1	0.9
CCN1CCc2c(C#N)c(NCc3ccccc3)nc(N(CC)CC)c2C1	98*	24	-8	4	1.1
c1ccc(OCCOCCN2CCOCC2)cc1	5	-12	5	-6	0.9
O=C(Nc1ccccc1-c1nnc(SCc2ccccc2Cl)o1)c1ccccc1	1	-11	6	1	0.9
NC(=S)NNc1cccc2cccnc12	-2	3	72*	39	0.3
Cc1ccccc1C(=O)NC1CC2CCC(C1)N2Cc1ccccc1 (configuration not stated)	86*	-21	3	2	1
CCN1CCN(S(=O)(=O)c2ccc(C)c([N+](=O)[O-])c2)CC1	1	-4	-6	-3	1.1
CC(=O)c1c(C(C)=O)c(C)n(NC(=O)c2ccncc2)c1C	-8	4	5	10	0.9
c1ccc(COc2ccc(CN3CCN(c4ccccn4)CC3)cc2)cc1	95*	33	10	4	0.9
COC(=O)c1ccc(SCC(=O)NC2CCCC2)c([N+](=O)[O-])c1	60*	-18	0	-3	1
C/C(=N\N=C(N)N)c1cccc(Cl)c1	9	11	6	14	0.9
COCCNC(=S)NN=C1CCCCCC1	-5	11	4	0	1
Cc1ccc(SCC(=O)N2c3ccccc3Sc3ccccc32)cc1	8	42	15	4	0.8
CCOC(=O)C(NC(=O)CC)(Nc1nc2c(s1)CCCC2)C(F)(F)F (configuration not stated)	7	3	8	4	0.9
COc1ccc2cnn(CCOc3cc(C)ccc3C(C)C)c(=O)c2c1OC	95*	71*	23	0	0.8
CC(=O)c1cccc(NC(=O)Cc2ccc3c(c2)CCCC3)c1	81*	12	8	11	0.9
CC1CC(C)CN(CCOCCSc2ccccc2)C1 (configuration not stated)	89*	32	7	9	0.9
CCOc1ccc(NC(=S)Nc2ccc(OC)cc2)cc1	4	-2	10	21	0.9
O=C(CN1CCN(S(=O)(=O)c2ccccc2)CC1)Nc1ccc([N+](=O)[O-])cc1	-5	-16	8	8	0.9
CSc1ncccc1C(=O)OCc1cccc([N+](=O)[O-])c1	-5	-2	5	-2	1
CCN(CC)C(=O)CCCc1c[nH]c2ccccc12	-1	30	15	8	0.8
Fc1ccc(CNC(=S)NC2CCCC2)cc1	31	9	3	5	1
Cc1cc(C(F)(F)F)nn1CC(=O)N1CCOCC1	-2	16	-6	0	1.1
C=CCn1c(SCC(=O)Nc2ccc(C(=O)OCC)cc2)nnc1-c1sc(N)nc1C	58*	-5	5	16	1
COC(=O)C1=C(O)/C(=C\c2ccc(CNS(=O)(=O)c3ccc(Cl)cc3)o2)N=C1C	53*	-5	26	-23	0.7
O=C(/C=C/Sc1ccccc1)c1ccc(Cl)cc1	92*	10	-4	-1	1
